ChEMBL document CHEMBL1255334
Activity calls are given as the source filed them. The calls are words filed in the database; no cut-off is given here.

Key:
Type in all cases: functional, organism-based
[1] = test system: Mycobacterium tuberculosis; assay: Antibacterial activity against Mycobacterium tuberculosis containing PZase Tyr(103)>His mutant assessed as at 100 mg/liter
Outline: (§1)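 Clinical M. tuberculosis isolates first grown on Löwenstein-Jensen medium 3 to 4 weeks at 37°C. Radiometric BACTEC 460 test in acidified PZA test medium. Inoculum: ~McFarland 1 suspension grown in 12B medium until growth index (GI) >300. Paired vials per strain: drug-free control and PZA 100 mg/liter. Read when control GI reached 200. Resistant if PZA-vial GI >11% of control GI, susceptible if <9%.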

[2] = test system: Mycobacterium tuberculosis; assay: Antibacterial activity against Mycobacterium tuberculosis containing PZase Ile(90)>Ser mutant assessed as at 100 mg/liter; outline: as §1
[3] = test system: Mycobacterium tuberculosis; assay: Antibacterial activity against Mycobacterium tuberculosis containing PZase Trp(68)>Arg mutant assessed as at 100 mg/liter; outline: as §1
[4] = test system: Mycobacterium tuberculosis; assay: Antibacterial activity against Mycobacterium tuberculosis containing PZase Ser(67)>Pro mutant assessed as at 100 mg/liter; outline: as §1
[5] = test system: Mycobacterium tuberculosis; assay: Antibacterial activity against Mycobacterium tuberculosis containing PZase Ser(65)>Ser frameshift mutant assessed as at 100 mg/liter; outline: as §1
[6] = test system: Mycobacterium tuberculosis; assay: Antibacterial activity against Mycobacterium tuberculosis containing pncA gene with C(174)>G mutation assessed as at 100 mg/liter; outline: as §1
[7] = test system: Mycobacterium tuberculosis; assay: Antibacterial activity against Mycobacterium tuberculosis containing PZase Phe(58)>Leu mutant assessed as at 100 mg/liter; outline: as §1
[8] = test system: Mycobacterium tuberculosis; assay: Antibacterial activity against Mycobacterium tuberculosis containing PZase Pro(54)>Leu mutant assessed as at 100 mg/liter; outline: as §1
[9] = test system: Mycobacterium tuberculosis; assay: Antibacterial activity against Mycobacterium tuberculosis containing PZase Pro(54)>Ser mutant assessed as at 100 mg/liter; outline: as §1
[10] = test system: Mycobacterium tuberculosis; assay: Antibacterial activity against Mycobacterium tuberculosis containing PZase His(51)>Gln mutant assessed as at 100 mg/liter; outline: as §1
[11] = test system: Mycobacterium tuberculosis; assay: Antibacterial activity against Mycobacterium tuberculosis containing PZase Thr(47)>Ala mutant assessed as at 100 mg/liter; outline: as §1
[12] = test system: Mycobacterium tuberculosis; assay: Antibacterial activity against Mycobacterium tuberculosis containing PZase Ile(6)>Thr mutant assessed as at 100 mg/liter; outline: as §1
[13] = test system: Mycobacterium tuberculosis; assay: Antibacterial activity against Mycobacterium tuberculosis containing pncA gene with A(-11)>G mutation assessed as at 100 mg/liter; outline: as §1
[14] = test system: Mycobacterium tuberculosis; assay: Antibacterial activity against Mycobacterium tuberculosis containing PZase Ser(65)>Ser mutant assessed as at 100 mg/liter; outline: as §1
[15] = test system: Mycobacterium tuberculosis; assay: Antibacterial activity against Mycobacterium tuberculosis containing pncA gene with G insertion between nucleotide -33 and -32 assessed as at 100 mg/liter; outline: as §1
[16] = test system: Mycobacterium tuberculosis; assay: Antibacterial activity against Mycobacterium tuberculosis containing pncA gene with C insertion between nucleotide -3 and -2 assessed as at 100 mg/liter; outline: as §1
[17] = test system: Mycobacterium tuberculosis; assay: Antibacterial activity against Mycobacterium tuberculosis containing PZase Val(155)>Gly mutant assessed as at 100 mg/liter; outline: as §1
[18] = test system: Mycobacterium tuberculosis; assay: Antibacterial activity against Mycobacterium tuberculosis containing PZase Leu(172)>Pro mutant assessed as at 100 mg/liter; outline: as §1
[19] = test system: Mycobacterium tuberculosis; assay: Antibacterial activity against Mycobacterium tuberculosis containing PZase Met(175)>Thr mutant assessed as at 100 mg/liter; outline: as §1
[20] = test system: Mycobacterium tuberculosis; assay: Antibacterial activity against Mycobacterium tuberculosis containing PZase with In-frame insertion between amino acids 148 and 149 assessed as at 100 mg/liter; outline: as §1
[21] = test system: Mycobacterium tuberculosis; assay: Antibacterial activity against Mycobacterium tuberculosis containing PZase Thr(142)>Lys mutant assessed as at 100 mg/liter; outline: as §1
[22] = test system: Mycobacterium tuberculosis; assay: Antibacterial activity against Mycobacterium tuberculosis containing PZase Cys(138)>Tyr mutant assessed as at 100 mg/liter; outline: as §1
[23] = test system: Mycobacterium tuberculosis; assay: Antibacterial activity against Mycobacterium tuberculosis containing PZase Gly(132)>Ala mutant assessed as at 100 mg/liter; outline: as §1
[24] = test system: Mycobacterium tuberculosis; assay: Antibacterial activity against Mycobacterium tuberculosis containing PZase Gly(132)>Ser mutant assessed as at 100 mg/liter; outline: as §1
[25] = test system: Mycobacterium tuberculosis; assay: Antibacterial activity against Mycobacterium tuberculosis containing pncA gene with GG insertion between nt 391 and 392 assessed as at 100 mg/liter; outline: as §1
[26] = test system: Mycobacterium tuberculosis; assay: Antibacterial activity against Mycobacterium tuberculosis containing PZase Val(125)>Asp mutant assessed as at 100 mg/liter; outline: as §1
[27] = test system: Mycobacterium tuberculosis; assay: Antibacterial activity against Mycobacterium tuberculosis containing PZase Val(125)>Phe mutant assessed as at 100 mg/liter; outline: as §1
[28] = test system: Mycobacterium tuberculosis; assay: Antibacterial activity against Mycobacterium tuberculosis containing PZase Arg(123)>Pro mutant assessed as at 100 mg/liter; outline: as §1

With `NC(=O)c1cnccn1` the Activity [1] was “inactive”, the Activity [2] was “inactive” and the Activity [3] was “inactive”. The Activity [4] was “inactive”, the Activity [5] was “inactive” and the Activity [6] was “inactive”. For the same compound, the Activity [7] was “inactive”, the Activity [8] was “inactive” and the Activity [9] was “inactive”. The Activity [10] was “inactive”, the Activity [11] was “inactive” and the Activity [12] was “inactive”. The Activity [13] was “inactive”, the Activity [14] was “Active” and the Activity [15] was “Active”. For the same compound, the Activity [16] was “Active”, the Activity [17] was “inactive” and the Activity [18] was “inactive”. For the same compound, the Activity [19] was “inactive”, the Activity [20] was “inactive” and the Activity [21] was “inactive”. The Activity [22] was “inactive”, the Activity [23] was “inactive” and the Activity [24] was “inactive”. For the same compound, the Activity [25] was “inactive”, the Activity [26] was “inactive” and the Activity [27] was “inactive”. The Activity [28] was “inactive”.
